From paper PMC12926890 (Molecular pharmaceutics, 2024)

How the values were obtained:
Format in all cases: cell-based, human
hCMEC/D3 monolayers [1] = experiment: F-Aβ42 intracellular accumulation by confocal microscopy; conditions: 1 μM SB203580 30 min, then 60 min with 1 μM F-Aβ42
How it was run: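 Monolayers were grown on collagen-coated 8-well chambered slides, cultured 5−7 days at 37 °C and 5% CO₂, then held in 1% serum medium overnight. They received 1 μM p38 inhibitor for 30 min, then 1 μM FITC-Aβ₄₂ for 60 min. Cells were washed three times with ice-cold PBS, fixed in 4% paraformaldehyde for 20 min at room temperature, and DAPI-stained (300 nM, 10 min). They were then mounted and imaged by confocal SIM super-resolution.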

hCMEC/D3 monolayers [2] = experiment: F-Aβ42 cellular uptake by flow cytometry; conditions: 1 μM SB203580 30 min, then 60 min with 1 μM F-Aβ42
How it was run: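 hCMEC/D3 monolayers grown on collagen-coated 6-well plates, seeded at about 25,000 cells/cm², cultured 5−7 days at 37 °C and 5% CO₂ to confluency, then moved to 1% serum medium the day before. Cells were pretreated 30 min with 1 μM p38 inhibitor, then exposed 60 min to 1 μM FITC-Aβ₄₂. Read-out was the median fluorescence intensity of the cell population by flow cytometry, compared by unpaired two-tailed t test.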

p38 MAPK = experiment: RPPA proteomics assay of p38 phosphorylation; conditions: BBB endothelial (hCMEC/D3) cells exposed to Aβ42

Compound | fluorescent intensity of F-Aβ42 in the cytoplasm (confocal microscopy) (hCMEC/D3 monolayers [1]) | F-Aβ42 uptake by hCMEC/D3 cells (flow cytometry, MFI) (hCMEC/D3 monolayers [2]) | p38 MAPK kinase activation (RPPA) (p38 MAPK)
C[S+]([O-])c1ccc(-c2nc(-c3ccncc3)c(-c3ccc(F)cc3)[nH]2)cc1 (stereo not drawn) [SB203580] | substantial reduction | significantly reduced | –
Aβ42: unlabeled amyloid-β 42 peptide custom synthesized by AAPPTec | – | – | significantly activated
